Active and inactive are the calls of the source.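 The calls were made as follows, unless noted: active = viability at or below 30% in both replicate assays; inconclusive = viability at or below 30% in just one of the two assays; inactive = the rest.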

From PubChem BioAssay come the findings set out here.

The nature of test [1]: reducers of endogenous Her2 protein level, primary screen, SKBR3 breast tumor cells, AlphaScreen, ATP viability (AID 461;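 active = Her2 level under about 52% in both replicate screens, with viability over 70% of control, limit read from the data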;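 as to Her2 level: lower value means less Her2 protein in the cells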;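 as to viability: percent of carrier control wells set as 100% viability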). Conditions: 18-24 h, measured here: SKBR3 viability, ATP luminescence, at 10 µM.
Test [2] deals with Receptor tyrosine-protein kinase erbB-2 (Homo sapiens) (UniProt P04626). The description is as above. Conditions: 18-24 h, at 10 µM, stronger effect = lower value.
Test [3] in a line: SK-BR-3 cell growth inhibitors, pilot screen, 24 h, human (AID 572;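 active = viability at or below 10% of carrier control in both of two separate runs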;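 also: compound exposure lasted between 18 and 24 h rather than exactly 24 h; 100% = carrier-treated control wells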). The following applies: SK-BR-3 viability, CellTiter-Glo luminescence, at 10 µM, stronger effect = lower value.
Test [4] in a line: HUVEC growth inhibition – cell-based, human, primary screen (AID 575).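 Also: 100% = median of untreated cell wells with 0.1% DMSO on each plate.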 Conditions: HUVEC proliferation, CellTiter-Glo luminescence, 72 h; at 10 µM; stronger effect = lower value. In a few lines: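 Assay system: primary human umbilical vein endothelial cells / Buffer or medium: endothelial basal medium with 2% FBS plus growth supplements / Compound dosing: one dose, 10 µM final, 0.1% DMSO / Timing: 72 h treatment at 37 °C / Signal: CTG luminescence / Benchmarks: 32 DMSO-only cell-control wells (high), 32 MePR drug-control wells (low) per plate / Plate: collagen-coated 384-well format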

The nature of test [5]: growth inhibitors of H69AR lung tumor, primary screen, human, duplicate replicates (AID 580;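 active = viability at or under a set limit in both replicates, limit being median viability minus 3 SD, cut at about 48% in these data, passing the limit was not always enough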;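 also: 100% = mean luminescence of untreated wells and 0% = no signal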). Conditions: H69AR lung tumor cells viability, ATP luminescence, 72 h; at 10 µM; stronger effect = lower value.
Test [6] in a line: reversal of MRP1-mediated doxorubicin resistance, pilot screen, H69AR cells, doxorubicin co-treatment (AID 601;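 active = viability loss from added drug above about 55%, and viability with drug at most 40%, in both replicates, limit read from the data, passing the limit was not always enough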). The following applies: CellTiter-Glo, 72 h, at 10 µM; for differential viability (reversal): stronger effect = higher value.
The nature of test [7]: 384-well plate pilot, post-Golgi transport modulator project, inhibition of yeast transport mutant growth (AID 636; in the data active = inhibition above about 31%). Conditions: absorbance 615 nm, about 18 h, stronger effect = higher value.
Test [8] is described as follows: growth suppression of yeast trafficking mutant, preliminary HTS, modulators of trafficking downstream of Golgi apparatus project, 1536-format plate, OD 615 nm (AID 637; in the data active = inhibition above about 30%). The following applies: yeast transport mutant growth, absorbance 615 nm, 18 h; stronger effect = higher value.
Setting [9] is: H69AR cells + 2 uM doxorubicin, measured here: viability with 2 uM doxorubicin, stronger effect = lower value.
[10] abbreviates: H69AR cells, compound alone cytotoxicity.

Chain of Receptor tyrosine-protein kinase erbB-2 (Homo sapiens) (P04626 whole entry, looked up): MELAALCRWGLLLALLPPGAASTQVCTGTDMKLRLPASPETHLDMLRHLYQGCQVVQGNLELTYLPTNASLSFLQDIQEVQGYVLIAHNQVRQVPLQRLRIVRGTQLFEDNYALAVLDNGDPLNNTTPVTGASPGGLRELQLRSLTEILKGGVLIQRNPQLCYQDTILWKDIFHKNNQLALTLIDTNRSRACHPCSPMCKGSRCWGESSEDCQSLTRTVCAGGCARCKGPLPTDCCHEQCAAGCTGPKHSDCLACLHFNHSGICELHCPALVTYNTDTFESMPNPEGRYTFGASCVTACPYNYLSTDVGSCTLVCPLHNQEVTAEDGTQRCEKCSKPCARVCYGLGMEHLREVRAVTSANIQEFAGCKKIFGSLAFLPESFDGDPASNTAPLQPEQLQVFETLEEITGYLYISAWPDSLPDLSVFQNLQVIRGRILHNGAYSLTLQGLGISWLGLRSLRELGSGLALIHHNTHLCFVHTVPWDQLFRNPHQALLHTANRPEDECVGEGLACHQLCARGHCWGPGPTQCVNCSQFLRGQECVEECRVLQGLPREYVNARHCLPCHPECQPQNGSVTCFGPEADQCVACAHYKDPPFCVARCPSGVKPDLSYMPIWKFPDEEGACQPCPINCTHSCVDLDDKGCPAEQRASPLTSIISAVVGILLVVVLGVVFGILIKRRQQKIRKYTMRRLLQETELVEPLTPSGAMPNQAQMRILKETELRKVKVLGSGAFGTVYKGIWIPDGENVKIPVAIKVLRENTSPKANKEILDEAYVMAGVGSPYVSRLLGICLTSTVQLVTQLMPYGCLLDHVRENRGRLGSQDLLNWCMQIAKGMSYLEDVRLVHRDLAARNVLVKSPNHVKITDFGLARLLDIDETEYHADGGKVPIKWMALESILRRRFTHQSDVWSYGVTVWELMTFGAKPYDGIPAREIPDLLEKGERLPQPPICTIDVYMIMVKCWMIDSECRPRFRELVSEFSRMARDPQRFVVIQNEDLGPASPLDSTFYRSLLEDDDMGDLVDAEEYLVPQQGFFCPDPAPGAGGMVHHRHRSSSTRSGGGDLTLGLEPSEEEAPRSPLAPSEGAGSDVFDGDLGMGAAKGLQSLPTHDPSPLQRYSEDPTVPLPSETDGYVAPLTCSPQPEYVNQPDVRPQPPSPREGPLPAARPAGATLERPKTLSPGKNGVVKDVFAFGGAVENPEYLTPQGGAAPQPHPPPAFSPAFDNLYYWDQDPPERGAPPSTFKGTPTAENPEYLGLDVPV

Regarding `COCCNC(=O)C(c1ccc(O)cc1)N(Cc1ccco1)C(=O)CCC(=O)Nc1nccs1` (stereo not given), the viability was 81.5% in test [1]; 81.5% (inactive) in test [3]; 104% (inactive) in test [4]; 99.5% (inactive) in test [5]; 88.3% in test [6] (setting [9]); 99.5% in test [6] (setting [10]). Further, in test [2], the Her2 level was 104% (inactive). Further, in test [6] (H69AR cells + 2 uM doxorubicin), the differential viability (reversal) is 11.1% (inactive). In addition, the inhibition was -0.81% (inactive) in test [7] and -6.23% (inactive) in test [8].
Take `COc1ccc2c(c1)[nH]c1c(=O)n(CCN(C)C)cnc12`: the viability was 105% in test [1]; 105% (inactive) in test [3]; 104% (inactive) in test [4]; 91.8% (inactive) in test [5]; 100% in test [6] (setting [9]); 91.8% in test [6] (setting [10]). In addition, the Her2 level in test [2] is 85.5% (inactive). In test [6] (H69AR cells + 2 uM doxorubicin), the differential viability (reversal) was -8.28% (inactive). In addition, the inhibition in test [7] is -3.16% (inactive); in test [8], 1.48% (inactive).
For `CCOC(=O)c1ccc(NC(=O)CCc2nc(-c3cccc(C)c3)no2)cc1`, the viability in test [1] is 114%; in test [3], 114% (inactive); in test [4], 40.8% (inactive); in test [5] it was 86.2% (inactive); in test [6] (setting [9]) it was 99.1%; in test [6] (setting [10]), 86.2%. Further, in test [2], the Her2 level is 97.5% (inactive). The differential viability (reversal) in test [6] (H69AR cells + 2 uM doxorubicin) was -12.8% (inactive). The inhibition in test [7] is 0.41% (inactive); in test [8], 13% (inactive).
`CCCCS(=O)(=O)NC1=NCN(C2CCN(Cc3ccccc3)CC2)CN1`: the viability is 116% in test [1]; 116% (inactive) in test [3]; 91.5% (inactive) in test [4]; 111% (inactive) in test [5]; 101% in test [6] (setting [9]); 111% in test [6] (setting [10]). Moreover, in test [2], the Her2 level is 98.5% (inactive). Besides, the differential viability (reversal) in test [6] (H69AR cells + 2 uM doxorubicin) is 9.66% (inactive). For the same molecule, the results for the inhibition in test [7] and in test [8] were -2.7% (inactive) and -2.22% (inactive), respectively.
For `O=S(=O)(Nc1nc2ccccc2nc1NCc1ccco1)c1ccc(Cl)cc1`, the viability in test [1] is 94%; in test [3], 94% (inactive); in test [4], 69.6% (inactive); in test [5], 65.3% (inactive); in test [6] (setting [9]), 69.8%; in test [6] (setting [10]) it was 65.3%. Also, the Her2 level in test [2] was 103% (inactive). The differential viability (reversal) in test [6] (H69AR cells + 2 uM doxorubicin) is -4.42% (inactive). The inhibition in test [7] was -4.42% (inactive); in test [8] it was 4.83% (inactive).
Consider `COc1ccccc1N1CCN(C(=O)CCNS(=O)(=O)c2ccc3c(c2)CCC(=O)N3)CC1`, for which the viability in test [1] is 89%; in test [3], 89% (inactive); in test [4], 106% (inactive); in test [5], 89.8% (inactive); in test [6] (setting [9]), 90.4%; in test [6] (setting [10]) it was 89.8%. Further, the Her2 level in test [2] is 81.5% (inactive). The differential viability (reversal) in test [6] (H69AR cells + 2 uM doxorubicin) was -0.605% (inactive). In addition, the inhibition in test [7] was -4.53% (inactive); in test [8] it was 2.62% (inactive).
As for `NC(=O)c1ccccc1NC(=O)CN1CCOCC1`, the viability in test [1] is 106%; in test [3], 106% (inactive); in test [4] it was 104% (inactive); in test [5], 88.1% (inactive); in test [6] (setting [9]), 81.9%; in test [6] (setting [10]) it was 88.1%. In addition, the Her2 level in test [2] is 87% (inactive). Besides, the differential viability (reversal) in test [6] (H69AR cells + 2 uM doxorubicin) was 6.19% (inactive). In addition, the inhibition in test [7] was -1.87% (inactive); in test [8] it was 0.32% (inactive).
For the molecule `Cn1c(SCc2cccc3ccccc23)nnc1-c1ccco1`, the viability was 76% in test [1]; 76% (inactive) in test [3]; 126% (inactive) in test [4]; 92.4% (inactive) in test [5]; 84.5% in test [6] (setting [9]); 92.4% in test [6] (setting [10]). For the same molecule, the Her2 level in test [2] is 98.5% (inactive). In test [6] (H69AR cells + 2 uM doxorubicin), the differential viability (reversal) is 7.87% (inactive). For the same molecule, the inhibition in test [7] is -0.93% (inactive); in test [8], -6.94% (inactive).
As to `CC(=O)C1=C(O)C(=O)N(c2ccc(C(=O)O)cc2)C1c1ccccc1` (stereo not given), the viability is 107% in test [1]; 107% (inactive) in test [3]; 117% (inactive) in test [4]; 102% (inactive) in test [5]; 95.7% in test [6] (setting [9]); 102% in test [6] (setting [10]). Further, the Her2 level in test [2] was 89% (inactive). For the same molecule, the differential viability (reversal) in test [6] (H69AR cells + 2 uM doxorubicin) is 5.88% (inactive). The inhibition in test [7] is -0.66% (inactive); in test [8] it was 1.8% (inactive).
On to `CCOC(=O)c1c(C)oc2ccc(OCC(=O)N(CC)CC)cc12`, for which the viability was 85.5% in test [1]; 85.5% (inactive) in test [3]; 101% (inactive) in test [4]; 101% (inactive) in test [5]; 97.2% in test [6] (setting [9]); 101% in test [6] (setting [10]). For the same molecule, in test [2], the Her2 level is 85% (inactive). In addition, the differential viability (reversal) in test [6] (H69AR cells + 2 uM doxorubicin) is 3.73% (inactive). In addition, the values for the inhibition in test [7] and in test [8] were -5.26% (inactive) and -0.32% (inactive), respectively.
`O=C(CSc1nnc2ccccn12)NCCN1C(=O)CSC1=O`: the viability in test [1] was 134%; in test [3], 134% (inactive); in test [4], 92.5% (inactive); in test [5] it was 105% (inactive); in test [6] (setting [9]), 93.6%; in test [6] (setting [10]) it was 105%. The Her2 level in test [2] was 85.5% (inactive). Also, in test [6] (H69AR cells + 2 uM doxorubicin), the differential viability (reversal) was 11.8% (inactive). For the same molecule, the inhibition in test [7] was -3.64% (inactive); in test [8], -0.32% (inactive).
As for `COC(=O)C(C)Sc1nc2c(c(=O)n(C)c(=O)n2C)n1Cc1cccc(C)c1` (stereo not given), the viability in test [1] is 97.5%; in test [3] it was 97.5% (inactive); in test [4], 79.7% (inactive); in test [5] it was 91.5% (inactive); in test [6] (setting [9]), 82.8%; in test [6] (setting [10]), 91.5%. For the same molecule, the Her2 level in test [2] was 86.5% (inactive). In test [6] (H69AR cells + 2 uM doxorubicin), the differential viability (reversal) was 8.71% (inactive). Further, the results for the inhibition in test [7] and in test [8] were -0.26% (inactive) and -0.32% (inactive), respectively.
For `COc1ccc2nc3oc(C(=O)N4CCCCC4)cc3cc2c1`, the viability was 98% in test [1]; 98% (inactive) in test [3]; 86.5% (inactive) in test [4]; 86.7% (inactive) in test [5]; 83.9% in test [6] (setting [9]); 86.7% in test [6] (setting [10]). Moreover, in test [2], the Her2 level is 90.5% (inactive). The differential viability (reversal) in test [6] (H69AR cells + 2 uM doxorubicin) is 2.71% (inactive). Moreover, the inhibition is -5.26% (inactive) in test [7] and -3.67% (inactive) in test [8].
For the molecule `O=C(Nc1cccc(NC(=O)c2cccnc2)c1)c1cccnc1`, the viability in test [1] is 89%; in test [3], 89% (inactive); in test [4], 119% (inactive); in test [5], 86.7% (inactive); in test [6] (setting [9]), 88.9%; in test [6] (setting [10]), 86.7%. Besides, in test [2], the Her2 level is 80% (inactive). The differential viability (reversal) in test [6] (H69AR cells + 2 uM doxorubicin) is -2.21% (inactive). The inhibition in test [7] is -5% (inactive); in test [8], 1.67% (inactive).
